Test results from publication PMC9200056 (Chemical Science, 2022).
Values belong to the substance of their own block, whether it stands above or below them. Non-standard residues stand in square brackets, D forms with d. *: point of attachment. 1Nal = N[C@@H](Cc1cccc2ccccc12)C(=O)O; ACC = NC(=O)Cc1cc(=O)oc2cc(N*)ccc12; Igl = N[C@H](C(=O)O)C1Cc2ccccc2C1; hArg = N=C(N)NCCCC[C@H](N)C(=O)O; Dab = NCC[C@H](N)C(=O)O; Cbz = O=C(OCc1ccccc1)*

Tests used:
Assay type in all cases: biochemical
[1] = target: APC (activated protein C) (Homo sapiens, UniProt P04070); assay: Initial substrate screening; conditions: for increase in activity on exchanging L-Nle(O-Bzl) (SMA4) at P3: initial screening, 1 μM substrate, relative to SMA4
Procedure, shortened: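 Plasma-derived human APC (thrombin–thrombomodulin-activated) was preincubated 15 min at 37 °C in Tris/NaCl/CaCl2 buffer, pH 7.4, then added to ACC substrates at 1 μM final. Final APC was 50–90 nM, chosen per substrate set. ACC release was read at 355/460 nm for 30 min. Rates (RFU s−1) came from the linear portion and were adjusted to equal enzyme activity; at least 2 repeats were averaged.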

thrombin [2] = target: T1, thrombin (Homo sapiens, UniProt P00734); assay: Substrate kinetics; conditions: ratio of kcat/KM values
Procedure, shortened: (§1)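 Purified plasma-derived human enzymes were preincubated 15 min at 37 °C in Tris/NaCl/CaCl2 buffer, pH 7.4. They were added to eight serially diluted ACC substrate concentrations (4.68 nM–741 μM overall). ACC release was followed at 355/460 nm for 30 min at 37 °C to derive kcat, KM and kcat/KM; at least duplicate runs were averaged.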

fXa (factor Xa) [3] = target: T2, fXa (factor Xa) (Homo sapiens, UniProt P00742); assay: Substrate kinetics
Procedure, shortened: as §1

fXa (factor Xa) [4] = target: T2, fXa (factor Xa); assay: Initial substrate screening; conditions: 1 μM substrate, relative to SMX15
Procedure, shortened: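 ACC fluorogenic substrates at 1 μM final, from 10 mM stocks diluted 100-fold in DMSO. fXa (7–100 nM, set per substrate for adequate signal) preincubated 15 min at 37 °C in 20 mM Tris, 150 mM NaCl, 5 mM CaCl2, pH 7.4. Hydrolysis read for 30 min at 37 °C (ex 355, em 460 nm). Linear-phase RFU s−1 normalised to equal enzyme activity, averaged over at least two repeats.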

thrombin in human plasma = assay: Thrombin labeling by fluorescent ABP in human plasma; conditions: EDTA plasma diluted 7.5 times, probe 20 μM, 60 min, 37 °C; SDS–PAGE
Procedure, shortened: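 Human plasma from EDTA-anticoagulated whole blood, diluted 7.5-fold in Tris/NaCl/5 mM CaCl2 buffer, pH 7.4, incubated 1:1 with thrombin-directed Cy7 probe (1–20 μM) for 60 min at 37 °C. Reduced in SDS/DTT at 95 °C, run on 12% SDS–PAGE and blotted. Sheep anti-fII for 7 h, then Alexa 680 secondary. Cy7 imaged at 784 nm, antibody at 658 nm. At least 3 replicates.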

fXa (factor Xa) [5] = target: T2, fXa (factor Xa); assay: Inhibition kinetics; conditions: ratio of kobs/I values
APC in human plasma = assay: APC labeling by fluorescent ABP in human plasma; conditions: EDTA plasma diluted 7.5 times, probe 20 μM, 60 min, 37 °C; SDS–PAGE
Procedure, shortened: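 Human plasma from EDTA-anticoagulated whole blood, diluted 7.5-fold in 20 mM Tris, 150 mM NaCl, 5 mM CaCl2, pH 7.4, mixed 1:1 with APC-directed Cy5 probe (1–20 μM), 60 min, 37 °C. SDS/DTT reduction at 95 °C for 5 min, then 12% SDS–PAGE and nitrocellulose blot. Chicken anti-protein C for 7 h, then Alexa 488 secondary. Cy5 imaged at 658 nm, antibody at 488 nm. At least 3 replicates.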

thrombin [6] = target: T1, thrombin; assay: Inhibition kinetics; conditions: ratio of kobs/I values

T2 sequence (P00742 235-488 limits assumed): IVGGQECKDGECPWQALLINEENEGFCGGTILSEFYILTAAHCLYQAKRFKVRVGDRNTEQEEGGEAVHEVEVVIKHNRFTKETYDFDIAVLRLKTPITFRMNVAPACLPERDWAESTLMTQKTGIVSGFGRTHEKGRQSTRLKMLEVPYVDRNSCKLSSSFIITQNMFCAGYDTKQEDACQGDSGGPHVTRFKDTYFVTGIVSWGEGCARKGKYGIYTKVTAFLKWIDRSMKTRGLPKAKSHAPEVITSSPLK
T2 sequence (P00742 41-179 partner limits assumed): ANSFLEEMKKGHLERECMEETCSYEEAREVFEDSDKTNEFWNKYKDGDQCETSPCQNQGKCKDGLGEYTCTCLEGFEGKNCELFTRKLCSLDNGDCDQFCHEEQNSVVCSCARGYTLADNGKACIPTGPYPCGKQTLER
APC (activated protein C), sequence (P04070 212-461 limits assumed): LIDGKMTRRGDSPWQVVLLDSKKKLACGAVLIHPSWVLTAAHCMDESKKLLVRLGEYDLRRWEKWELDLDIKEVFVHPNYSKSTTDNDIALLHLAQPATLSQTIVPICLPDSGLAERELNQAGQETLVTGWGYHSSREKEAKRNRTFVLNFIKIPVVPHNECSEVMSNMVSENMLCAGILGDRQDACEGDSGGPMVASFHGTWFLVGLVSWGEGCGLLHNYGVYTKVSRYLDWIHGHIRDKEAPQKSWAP
APC (activated protein C), sequence (P04070 43-197 partner limits assumed): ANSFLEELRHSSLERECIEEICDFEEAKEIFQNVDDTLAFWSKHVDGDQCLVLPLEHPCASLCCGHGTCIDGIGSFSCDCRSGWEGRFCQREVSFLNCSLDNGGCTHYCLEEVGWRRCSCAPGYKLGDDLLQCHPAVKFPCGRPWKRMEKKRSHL

increase in activity on exchanging L-Nle(O-Bzl) (SMA4) at P3 [1]: 13 fold
Substance: Ac-Lys-Dab(Z )-Lys(2-Cl-Z)-Arg-AC C [SMA1]

Substance: Ac-K[Dab](Cbz)[Igl]R-{ACC} (SMILES CC(=O)N[C@@H](CCCCN)C(=O)N[C@@H](CCNC(=O)OCc1ccccc1)C(=O)N[C@H](C(=O)N[C@@H](CCCNC(=N)N)C(=O)Nc1ccc2c(CC(N)=O)cc(=O)oc2c1)C1Cc2ccccc2C1) [SMA5]
cleaved more efficiently than the best natural substrate (SMA54) ([1]; relative to SMA54): approximately 50 fold

Substance: Ac–hCha–Cys(MeBzl)–Pip–Arg–ACC [SMII22]
kcat/KM selectivity for thrombin over APC (thrombin [2]): 3383 fold
kcat/KM selectivity for thrombin over fXa (thrombin [2]): 162 fold

Substance: Ac-[dP][hArg][1Nal]R-{ACC} (SMILES CC(=O)N1CCC[C@@H]1C(=O)N[C@@H](CCCCNC(=N)N)C(=O)N[C@@H](Cc1cccc2ccccc12)C(=O)N[C@@H](CCCNC(=N)N)C(=O)Nc1ccc2c(CC(N)=O)cc(=O)oc2c1) [SMX15]
times more hydrolyzed by fXa than by thrombin (fXa (factor Xa) [3]; ratio of kcat/KM values): 358 times

Substance: Ac-Gln-hArg-1-Nal-Arg-AC C [SMX14]
change of overall activity on replacing D-Pro (SMX15) at P4 (fXa (factor Xa) [4]): only a slight decrease in the overall activity

Substance: Cy7–6-Ahx–hCha–Cys(MeBzl)–Pip–Arg^P(OPh)2 [P-SMII222]
selectivity of thrombin labeling in human plasma at 20 μM probe (thrombin in human plasma): selectivity was maintained with thrombin labeling

inhibition of APC less efficient than fXa (fXa (factor Xa) [5]): 75 fold
Substance: Cy3–6-Ahx–DPro–hArg–1-Nal–Arg^P(OPh)2 [P-SMX152]

Substance: Ac-M[hArg][1Nal]R-{ACC} (SMILES CSCC[C@H](NC(C)=O)C(=O)N[C@@H](CCCCNC(=N)N)C(=O)N[C@@H](Cc1cccc2ccccc12)C(=O)N[C@@H](CCCNC(=N)N)C(=O)Nc1ccc2c(CC(N)=O)cc(=O)oc2c1) [SMX61]
increase of the kcat/KM value on exchanging D-Pro at P4 (SMX15) for L-Met (fXa (factor Xa) [3]; fXa, relative to SMX15): 55%

increase in activity on exchanging L-Nle(O-Bzl) (SMA4) at P3 [1]: 5.5 fold
Substance: Ac-Lys-Glu(Bzl)-Lys(2-Cl-Z)-Arg-AC C [SMA3]

Substance: Cy5–6-Ahx–Lys–Dab(Z)–Lys–Arg^P(OPh)2 [P-SMA172]
off-target labeling in human plasma at 20 μM probe (APC in human plasma): only minor additional labeling between 25 and 35 kDa

increase in activity on exchanging L-Nle(O-Bzl) (SMA4) at P3 [1]: 22 fold
Substance: Ac-Lys-Agp-Lys(2-Cl-Z)-Arg-AC C [SMA2]

kobs/I selectivity: thrombin inhibition more rapid than APC (thrombin [6]): 348 fold
kobs/I selectivity: thrombin inhibition more rapid than fXa (thrombin [6]): 2087 fold
Substance: Ac–hCha–Cys(MeBzl)–Pip–Arg^P(OPh)2 [I-SMII22]

Substance: Ac-Arg(NO2)-hArg-1-Nal-Arg-AC C [SMX13]
change of overall activity on replacing D-Pro (SMX15) at P4 (fXa (factor Xa) [4]): only a slight decrease in the overall activity
